Assays:
Cytochrome P450 3A4 = Cytochrome P450 3A4 (Homo sapiens, UniProt P08684); experiment: Inhibition of recombinant human microsomal CYP3A4 expressed in baculovirus infected BTI-TN-5B1-4 cell microsomes using CYP/Luciferin as substrate pre-incubated for 30 mins followed by NADPH regeneration mixture addition and measured after 30 mins by Promega P450-Glo assay; type: ADME
Albumin [1] = target: T1, Albumin (Homo sapiens, UniProt P02768); experiment: Binding affinity to HSA assessed as absorption maxima for free monomer at 1.25 uM to 11.25 uM by UV-visible spectrophotometry; type: ADME; conditions: isolated protein
How it was run: (§1)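 Compound in aqueous phosphate buffer, pH 8, at 1.25 to 11.25 μM. Absorption and fluorescence emission spectra were recorded without and with human serum albumin (HSA), with HSA added stepwise. The monomer/dimer equilibrium constant was obtained by fitting the absorption data at 20 °C.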

Albumin [2] = target: T1, Albumin; experiment: Binding affinity to HSA assessed as emission maxima for HSA-complexed monomer at 1.25 uM to 11.25 uM by spectroflurometry; type: ADME; conditions: isolated protein; how it was run: as §1
786-0 = experiment: Mitochondrial toxicity in human 786-O cells at 10 uM after 6 hrs by MitoTracker Red chloromethyl-X-rosamine based assay; type: cell-based; conditions: 786-0, 6 h
[3] = Aggregation behavior in phosphate buffer at pH 8 assessed as dimerization equilibrium constant at 1.25 uM to 11.25 uM by UV-visible spectrophotometry; type: physicochemical; conditions: pH 8, 1.25 µM; how it was run: as §1
[4] = Total AUC in BALB/c mouse at 1 mg/kg, iv by LC-MS/MS analysis; type: ADME, organism-based; set-up: dose 1 mg/kg, time AUCmax, route intravenous; conditions: in vivo
How it was run: (§2)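 BALB/c mice were dosed IV at 1 mg/kg or orally at 20 mg/kg. Plasma Cmax, Tmax, total AUC and half-life were determined for each route.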

[5] = Tmax in BALB/c mouse at 1 mg/kg, iv by LC-MS/MS analysis; type: ADME, organism-based; conditions: in vivo; how it was run: as §2
Albumin [6] = target: T1, Albumin; experiment: Binding affinity to HSA assessed as absorption maxima for HSA-complexed monomer at 1.25 uM to 11.25 uM by UV-visible spectrophotometry; type: ADME; conditions: isolated protein; how it was run: as §1
Cytochrome P450 2C19 = Cytochrome P450 2C19 (Homo sapiens, UniProt P33261); experiment: Inhibition of recombinant human microsomal CYP2C19 expressed in baculovirus infected BTI-TN-5B1-4 cell microsomes using CYP/Luciferin as substrate pre-incubated for 30 mins followed by NADPH regeneration mixture addition and measured after 30 mins by Promega P450-Glo assay; type: ADME
[7] = Half life in BALB/c mouse at 20 mg/kg, po by LC-MS/MS analysis; type: ADME, organism-based; conditions: in vivo; how it was run: as §2
hERG = experiment: Selectivity ratio of IC50 for inhibition of human ERG to EC50 for antitrypanosomal activity against Trypanosoma brucei bloodstream form; type: toxicity; conditions: read-out: Ratio IC50/EC50
[8] = Cytotoxicity against human THP1 cells by MTT assay; type: cell-based, THP-1
[9] = Half life in BALB/c mouse at 1 mg/kg, iv by LC-MS/MS analysis; type: ADME, organism-based; conditions: in vivo; how it was run: as §2
[10] = Aggregation behavior in phosphate buffer at pH 8 assessed as increase in absorption spectra at 1.25 uM to 11.25 uM by UV-visible spectrophotometry; type: physicochemical; conditions: pH 8, 1.25 µM; how it was run: as §1
Cytochrome P450 2D6 = Cytochrome P450 2D6 (Homo sapiens, UniProt P10635); experiment: Inhibition of recombinant human microsomal CYP2D6 expressed in baculovirus infected BTI-TN-5B1-4 cell microsomes using CYP/Luciferin as substrate pre-incubated for 30 mins followed by NADPH regeneration mixture addition and measured after 30 mins by Promega P450-Glo assay; type: ADME
[11] = Cmax in BALB/c mouse at 1 mg/kg, iv by LC-MS/MS analysis; type: ADME, organism-based; set-up: dose 1 mg/kg, route intravenous; conditions: in vivo; how it was run: as §2
Albumin [12] = target: T1, Albumin; experiment: Binding affinity to HSA assessed as emission maxima for free monomer at 1.25 uM to 11.25 uM by spectroflurometry; type: ADME; conditions: isolated protein; how it was run: as §1
Cytochrome P450 2C9 = Cytochrome P450 2C9 (Homo sapiens, UniProt P11712); experiment: Inhibition of recombinant human microsomal CYP2C9 expressed in baculovirus infected BTI-TN-5B1-4 cell microsomes using CYP/Luciferin as substrate pre-incubated for 30 mins followed by NADPH regeneration mixture addition and measured after 30 mins by Promega P450-Glo assay; type: ADME
Albumin [13] = target: T1, Albumin; experiment: Binding affinity to HSA assessed as monomer/HSA equilibrium binding constant at 11.25 uM by spectroflurometry; type: ADME; conditions: isolated protein; how it was run: as §1
Albumin [14] = target: T1, Albumin; experiment: Binding affinity to HSA assessed as emission maxima for aggregate at 1.25 uM to 11.25 uM by spectroflurometry; type: ADME; conditions: isolated protein; how it was run: as §1
[15] = Total AUC in BALB/c mouse at 20 mg/kg, po by LC-MS/MS analysis; type: ADME, organism-based; set-up: dose 20 mg/kg, time AUCmax, route oral; conditions: in vivo; how it was run: as §2
[16] = Selectivity index, ratio of CC50 for cytotoxicity against human THP1 cells to EC50 for antitrypanosomal activity against Trypanosoma brucei bloodstream form; type: toxicity, cell-based; conditions: read-out: Ratio CC50/EC50
Albumin [17] = target: T1, Albumin; experiment: Binding affinity to HSA assessed as absorption maxima for aggregate at 1.25 uM to 11.25 uM by UV-visible spectrophotometry; type: ADME; conditions: isolated protein; how it was run: as §1
[18] = target: T2, Voltage-gated inwardly rectifying potassium channel KCNH2 (Homo sapiens, UniProt Q12809); experiment: Inhibition of human ERG at 10 uM after 2 hrs by fluorescence polarization assay
How it was run: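 Single-concentration screen at 10 μM within an early in vitro ADME-tox panel, covering cytotoxicity in A549 cells and hERG inhibition.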

Cytochrome P450 1A2 = target: T3, Cytochrome P450 1A2 (Homo sapiens, UniProt P05177); experiment: Inhibition of recombinant human microsomal CYP1A2 expressed in baculovirus infected BTI-TN-5B1-4 cell microsomes using CYP/Luciferin as substrate pre-incubated for 30 mins followed by NADPH regeneration mixture addition and measured after 30 mins by Promega P450-Glo assay; type: ADME
T3 sequence (P05177 whole entry): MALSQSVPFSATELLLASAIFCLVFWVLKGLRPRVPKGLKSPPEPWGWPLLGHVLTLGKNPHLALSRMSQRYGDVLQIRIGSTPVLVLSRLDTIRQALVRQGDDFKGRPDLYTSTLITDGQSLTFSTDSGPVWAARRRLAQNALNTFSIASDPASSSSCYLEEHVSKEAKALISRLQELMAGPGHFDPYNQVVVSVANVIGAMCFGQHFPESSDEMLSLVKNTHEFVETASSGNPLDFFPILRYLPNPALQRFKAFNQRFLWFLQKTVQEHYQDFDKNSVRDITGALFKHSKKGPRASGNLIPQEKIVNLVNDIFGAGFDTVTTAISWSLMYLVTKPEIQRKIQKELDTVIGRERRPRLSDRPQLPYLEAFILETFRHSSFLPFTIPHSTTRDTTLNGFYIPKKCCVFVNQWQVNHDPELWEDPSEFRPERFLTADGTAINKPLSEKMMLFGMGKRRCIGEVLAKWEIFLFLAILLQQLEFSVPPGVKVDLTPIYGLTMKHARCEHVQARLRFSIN

[19] = Aggregation behavior in phosphate buffer at pH 8 assessed as increase in emission spectra at 1.25 uM to 11.25 uM by spectroflurometry; type: physicochemical; conditions: pH 8, 1.25 µM; how it was run: as §1
[20] = Cmax in BALB/c mouse at 20 mg/kg, po by LC-MS/MS analysis; type: ADME, organism-based; set-up: dose 20 mg/kg, route oral; conditions: in vivo; how it was run: as §2
[21] = Tmax in BALB/c mouse at 20 mg/kg, po by LC-MS/MS analysis; type: ADME, organism-based; conditions: in vivo; how it was run: as §2
[22] = target: T2, Voltage-gated inwardly rectifying potassium channel KCNH2; experiment: Inhibition of human ERG after 2 hrs by fluorescence polarization assay

T1 sequence (P02768 whole entry): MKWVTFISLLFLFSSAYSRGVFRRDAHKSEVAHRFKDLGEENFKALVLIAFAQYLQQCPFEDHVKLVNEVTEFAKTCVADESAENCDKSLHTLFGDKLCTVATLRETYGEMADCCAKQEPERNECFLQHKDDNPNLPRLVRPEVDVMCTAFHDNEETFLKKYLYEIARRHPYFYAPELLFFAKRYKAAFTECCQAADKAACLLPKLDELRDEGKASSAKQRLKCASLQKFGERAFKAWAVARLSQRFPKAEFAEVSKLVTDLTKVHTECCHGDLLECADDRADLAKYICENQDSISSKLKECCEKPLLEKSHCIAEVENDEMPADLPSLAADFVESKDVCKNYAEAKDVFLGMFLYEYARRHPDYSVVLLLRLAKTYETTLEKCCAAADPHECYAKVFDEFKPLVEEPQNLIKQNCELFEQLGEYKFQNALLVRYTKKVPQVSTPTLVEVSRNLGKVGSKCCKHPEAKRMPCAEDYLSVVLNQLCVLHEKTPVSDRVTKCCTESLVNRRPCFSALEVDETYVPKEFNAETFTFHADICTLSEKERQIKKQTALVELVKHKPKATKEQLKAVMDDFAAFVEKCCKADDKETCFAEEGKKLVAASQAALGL
T2 sequence (Q12809 whole entry): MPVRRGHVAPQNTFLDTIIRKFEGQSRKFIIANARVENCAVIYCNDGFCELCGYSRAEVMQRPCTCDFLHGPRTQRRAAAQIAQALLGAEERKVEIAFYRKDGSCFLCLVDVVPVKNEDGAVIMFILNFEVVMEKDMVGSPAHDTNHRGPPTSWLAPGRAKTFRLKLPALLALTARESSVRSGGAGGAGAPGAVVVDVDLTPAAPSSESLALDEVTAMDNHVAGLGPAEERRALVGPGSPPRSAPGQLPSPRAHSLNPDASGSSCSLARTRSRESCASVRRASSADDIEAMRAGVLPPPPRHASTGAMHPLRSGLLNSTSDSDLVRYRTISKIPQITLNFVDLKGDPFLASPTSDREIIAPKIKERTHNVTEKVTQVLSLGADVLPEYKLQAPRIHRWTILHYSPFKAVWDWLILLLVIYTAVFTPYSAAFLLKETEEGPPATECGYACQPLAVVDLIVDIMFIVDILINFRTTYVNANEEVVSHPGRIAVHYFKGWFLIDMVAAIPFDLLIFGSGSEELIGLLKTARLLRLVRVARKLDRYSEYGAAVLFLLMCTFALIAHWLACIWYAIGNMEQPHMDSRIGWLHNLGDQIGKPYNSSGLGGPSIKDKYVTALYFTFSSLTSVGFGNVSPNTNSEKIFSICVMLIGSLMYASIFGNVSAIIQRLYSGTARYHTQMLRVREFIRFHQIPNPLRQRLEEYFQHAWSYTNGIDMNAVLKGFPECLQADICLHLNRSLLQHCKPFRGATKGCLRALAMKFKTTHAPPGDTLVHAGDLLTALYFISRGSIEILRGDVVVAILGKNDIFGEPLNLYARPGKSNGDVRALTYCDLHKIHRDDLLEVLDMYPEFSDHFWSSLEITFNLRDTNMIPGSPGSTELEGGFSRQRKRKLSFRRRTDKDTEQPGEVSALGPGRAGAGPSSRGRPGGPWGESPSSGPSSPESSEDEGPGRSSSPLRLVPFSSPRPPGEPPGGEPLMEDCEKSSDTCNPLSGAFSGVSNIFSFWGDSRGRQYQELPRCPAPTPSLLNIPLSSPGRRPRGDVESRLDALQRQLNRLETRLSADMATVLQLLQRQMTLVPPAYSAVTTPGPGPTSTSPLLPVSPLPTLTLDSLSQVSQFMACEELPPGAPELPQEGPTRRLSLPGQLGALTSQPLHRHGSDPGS
Chain of Cytochrome P450 3A4 (P08684 whole entry): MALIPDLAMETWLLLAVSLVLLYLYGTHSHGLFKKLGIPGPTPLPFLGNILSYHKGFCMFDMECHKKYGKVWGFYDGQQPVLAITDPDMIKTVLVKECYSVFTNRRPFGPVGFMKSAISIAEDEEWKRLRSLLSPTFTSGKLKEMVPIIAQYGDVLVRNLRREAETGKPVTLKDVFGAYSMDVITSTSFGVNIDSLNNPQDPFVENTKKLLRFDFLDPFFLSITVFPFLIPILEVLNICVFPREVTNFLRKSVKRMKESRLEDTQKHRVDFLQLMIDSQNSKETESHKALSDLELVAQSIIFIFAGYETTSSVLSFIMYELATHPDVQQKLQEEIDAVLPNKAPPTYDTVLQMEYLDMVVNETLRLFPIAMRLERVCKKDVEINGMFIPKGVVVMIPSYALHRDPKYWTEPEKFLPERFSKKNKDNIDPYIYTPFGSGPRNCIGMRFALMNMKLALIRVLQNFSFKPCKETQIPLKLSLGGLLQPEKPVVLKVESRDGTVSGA
Chain of Cytochrome P450 2C19 (P33261 whole entry): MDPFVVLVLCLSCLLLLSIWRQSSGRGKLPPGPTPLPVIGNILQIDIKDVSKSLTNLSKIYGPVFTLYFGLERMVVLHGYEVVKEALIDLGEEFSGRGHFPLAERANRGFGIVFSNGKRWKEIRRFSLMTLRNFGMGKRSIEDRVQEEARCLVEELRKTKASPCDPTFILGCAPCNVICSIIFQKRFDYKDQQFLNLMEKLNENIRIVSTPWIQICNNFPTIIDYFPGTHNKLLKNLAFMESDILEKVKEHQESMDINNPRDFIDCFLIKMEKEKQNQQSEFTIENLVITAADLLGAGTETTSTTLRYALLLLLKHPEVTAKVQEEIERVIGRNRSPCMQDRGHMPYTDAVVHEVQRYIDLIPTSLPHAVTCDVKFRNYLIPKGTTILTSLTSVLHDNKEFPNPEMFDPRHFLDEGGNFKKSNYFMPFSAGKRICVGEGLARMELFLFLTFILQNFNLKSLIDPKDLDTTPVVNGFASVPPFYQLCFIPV
Chain of Cytochrome P450 2D6 (P10635 whole entry): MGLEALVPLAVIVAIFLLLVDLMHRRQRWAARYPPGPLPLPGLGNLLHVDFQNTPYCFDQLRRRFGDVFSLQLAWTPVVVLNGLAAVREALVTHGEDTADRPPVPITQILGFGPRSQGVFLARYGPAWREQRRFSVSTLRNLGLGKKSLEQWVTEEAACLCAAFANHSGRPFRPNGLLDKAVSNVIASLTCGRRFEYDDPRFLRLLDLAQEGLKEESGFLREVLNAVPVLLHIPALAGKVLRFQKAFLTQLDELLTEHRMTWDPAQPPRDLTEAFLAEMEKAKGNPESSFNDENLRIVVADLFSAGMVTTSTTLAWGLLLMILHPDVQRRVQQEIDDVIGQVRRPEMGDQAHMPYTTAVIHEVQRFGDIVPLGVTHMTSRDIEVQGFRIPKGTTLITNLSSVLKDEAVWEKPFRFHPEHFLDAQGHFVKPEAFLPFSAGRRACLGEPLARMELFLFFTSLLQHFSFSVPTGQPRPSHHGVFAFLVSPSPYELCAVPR
Chain of Cytochrome P450 2C9 (P11712 whole entry): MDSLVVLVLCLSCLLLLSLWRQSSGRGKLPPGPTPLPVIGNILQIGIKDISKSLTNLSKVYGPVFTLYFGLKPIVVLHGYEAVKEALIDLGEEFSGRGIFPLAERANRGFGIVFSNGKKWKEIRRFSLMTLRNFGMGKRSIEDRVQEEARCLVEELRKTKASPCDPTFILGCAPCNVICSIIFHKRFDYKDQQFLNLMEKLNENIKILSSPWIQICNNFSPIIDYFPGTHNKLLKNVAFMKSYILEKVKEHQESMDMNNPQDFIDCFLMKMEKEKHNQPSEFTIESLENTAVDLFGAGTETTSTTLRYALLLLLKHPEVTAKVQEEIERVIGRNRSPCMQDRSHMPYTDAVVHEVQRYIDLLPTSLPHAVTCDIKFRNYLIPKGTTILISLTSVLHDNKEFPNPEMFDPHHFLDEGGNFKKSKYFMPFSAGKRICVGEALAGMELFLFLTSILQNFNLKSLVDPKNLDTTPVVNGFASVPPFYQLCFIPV

SMILES: COc1ccc2c(=O)c(O)c(-c3ccc4c(c3)OCO4)oc2c1
- IC50 (Cytochrome P450 3A4): 6000 nM
- Activity (Albumin [1]): 360 nm
- Activity (Albumin [2]): 540 nm
- Activity (786-0): Non-Toxic
- Ke [3]: 1.8 ×10⁵ /M
- AUC [4]: 9.99 µM·h
- Tmax [5]: 1 h
- Activity (Albumin [6]): 360 nm
- IC50 (Cytochrome P450 2C19): 1500 nM
- half-life [7]: 45.4 h
- selectivity ratio (hERG): > 250
- CC50 [8]: > 100000 nM
- half-life [9]: 19.8 h
- Activity [10]: Active
- IC50 (Cytochrome P450 2D6): 50 nM
- Cmax [11]: 1080 nM
- Activity (Albumin [12]): 475 nm
- IC50 (Cytochrome P450 2C9): 1600 nM
- Kb (Albumin [13]): 2.5 ×10⁵ /M
- Activity (Albumin [14]): 560 nm
- AUC [15]: 8.65 µM·h
- selectivity ratio [16]: 250
- Activity (Albumin [17]): 325 nm
- inhibition (INH) [18]: Not Active
- IC50 (Cytochrome P450 1A2): 400 nM
- Activity [19]: Active
- Cmax [20]: 910 nM
- Tmax [21]: 0.5 h
- IC50 [22]: > 100000 nM

From ChEMBL document CHEMBL4433215, “SAR Studies and Biological Characterization of a Chromen-4-one Derivative as an Anti-Trypanosoma brucei Agent” (ACS Med Chem Lett, 2019)
